These results are taken from ChEMBL document CHEMBL1146514, “New peptaibols from Mycogone cervina” (J Nat Prod, 2004).

One assay concerns Bacillus subtilis. As to the kind of experiment: Antimicrobial activity against Bacillus subtilis ATCC 6633 at 100 ug/disk after 24 hrs by standard disk assay. To be noted: ATCC 6633, 24 h, read-out: IZ. In kind it is functional. The procedure, abridged:
(§1)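 Bacteria grown on nutrient agar at 37 °C. Test plates seeded with 5×10^5 cells per mL. Compound loaded onto 6 mm filter disks placed on the agar. Inhibition zone diameters read after 24 h.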

The subject of another assay is Brevibacillus brevis. Put plainly: Antimicrobial activity against Bacillus brevis ATCC 9999 at 100 ug/disk after 24 hrs by standard disk assay. Type of assay: functional. The settings on record: ATCC 9999, 24 h, read-out: IZ. The procedure, abridged: as §1
A further assay concerns Micrococcus luteus. As to the kind of experiment: Antimicrobial activity against Micrococcus luteus ATCC 21415 at 100 ug/disk after 24 hrs by standard disk assay. In kind it is functional. The settings on record: ATCC 21415, 24 h, read-out: IZ. The method in brief: as §1
In assay [1] the test system is L1210. As to the kind of experiment: Cytotoxicity against mouse L1210 cells. In kind it is functional, cell-based. The procedure, abridged:
(§2)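 Cells were grown and assayed in RPMI 1640 medium, and the IC50 was reported.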

Assay [2] in a line: Cytotoxicity against human COLO320 cells. The settings on record: COLO 320. In kind it is functional, cell-based. The procedure, abridged: as §2
Assay [3] relates to L1210. Put plainly: Cytotoxicity against mouse L1210 cells at 100 ug/ml. In kind it is functional, cell-based.

Values after ≈ are worked out from the molar mass of the structure shown. Active and inactive are the calls of the source. The calls are words filed in the database; no cut-off is given here. Where a SMILES comes first, the peptide text is derived from it. [ ]: non-standard residue; d: D form. The star is where a group is joined. X1 = CC(=O)OC[C@H](CC(C)C)N*; Aib = CC(C)(N)C(=O)O

With `CC(=O)N[C@@H](CC(C)C)C(=O)NC(C)(C)C(=O)N1CCC[C@H]1C(=O)NC(C)(C)C(=O)N[C@@H](CC(C)C)C(=O)NC(C)(C)C(=O)N1CCC[C@H]1C(=O)N[C@@H](C)C(=O)NC(C)(C)C(=O)N1CCC[C@H]1C(=O)N[C@H](C(=O)N[C@H](COC(C)=O)CC(C)C)C(C)C` (Ac-L[Aib]P[Aib]L[Aib]PA[Aib]PV-X1), the zone of inhibition at 100 µg/disc stood at 11 mm with Bacillus subtilis, 10 mm in the assay with Brevibacillus brevis and 16 mm in the assay on Micrococcus luteus. The concentration for half-maximal inhibition (IC50) in the assay with L1210 [1] came out at 32 µg/mL (≈ 26 µM); in assay [2] it was 40 µg/mL (≈ 32.5 µM).

For `CC(=O)N[C@@H](CC(C)C)C(=O)NC(C)(C)C(=O)N1CCC[C@H]1C(=O)NC(C)(C)C(=O)N[C@@H](CC(C)C)C(=O)NC(C)(C)C(=O)N1CCC[C@H]1C(=O)N[C@@H](C)C(=O)NC(C)(C)C(=O)N1CCC[C@H]1C(=O)N[C@H](C(=O)N[C@H](CO)CC(C)C)C(C)C` [CERVININ], the zone of inhibition at 100 µg/disc with Bacillus subtilis worked out at 8 mm; in the assay with Brevibacillus brevis, 7 mm; in the assay with Micrococcus luteus, 15 mm. The compound also registered an IC50 in assay [2] of 80 µg/mL (≈ 67.4 µM). For the same compound, the outcome in the assay with L1210 [3] was inactive.

As a reminder, the IC50 is the concentration at which inhibition is half-maximal. High values mean lower potency, low ones higher potency.
